From PMC10851409 (ACS Omega, 2024)

Columns and labels:
[1] = biological target: T1, bovine serum albumin (BSA) (Bos taurus, UniProt P02769); assay: UV–vis absorption titration of BSA; type: binding; conditions: pH 7.4; for Enthalpy ΔH / Entropy ΔS: from Kb at 298 and 308 K
In short: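 Peltier-thermostatted spectrophotometer, 1 cm quartz cell, 1 nm slit, spectra over 200–500 nm. BSA in PBS pH 7.4 titrated with test compound (2.46–22.22 μM) and read at 279 nm; ligand-alone absorbance also recorded. Run at 298 and 308 K. Kb taken from the […] of the Benesi–Hildebrand plot, A0/(A–A0) versus 1/[compound]; thermodynamic parameters derived from Kb at both temperatures.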

[2] = biological target: T1, bovine serum albumin (BSA); assay: Steady-state fluorescence quenching of BSA; type: binding; conditions: for Number of binding sites n / Stern–Volmer constant Ksv / Bimolecular quenching rate parameter kq: 298 K; for Stern–Volmer constant Ksv: pH 7.4; for Bimolecular quenching rate parameter kq: τo = 10^–8 s; for Fluorescence quenching mechanism: BSA fluorescence, kq compared with 2.0 × 10^10 m^–1 s^–1
In short: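 BSA stock in PBS pH 7.4, with concentration set from absorbance (ε 43,824 M–1 cm–1); test compounds from DMSO stocks, 2.46–22.22 μM. Emission recorded in a 1.0 cm quartz cuvette at 298 K with excitation at 280 nm and 5 nm excitation/emission bandwidths. Stern–Volmer and modified Stern–Volmer plots analysed; kq calculated using τo of 10–8 s for native BSA.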

[3] = biological target: T1, bovine serum albumin (BSA); assay: Time-resolved fluorescence decay of BSA; type: binding; conditions: 298 K; for α1 / α2 / α3 / τ1 / τ2 / τ3: triexponential fitting
In short: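 Time-correlated single-photon counting with pulsed nanosecond LED excitation at 280 nm, 298 K. Instrument response recorded with a scattering solution; 114 ps per channel. Decays fitted as a sum of exponentials by nonlinear least-squares reconvolution, with pre-exponential factors normalized to 1 and errors taken as three standard deviations. Fit judged by χ2 and weighted residuals; average lifetime from triexponential fits.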

[4] = test system: Plasmodium falciparum; conditions: read-out: IC50 antiplasmodial; P. falciparum; cited from earlier work

T1 sequence (P02769 25-607): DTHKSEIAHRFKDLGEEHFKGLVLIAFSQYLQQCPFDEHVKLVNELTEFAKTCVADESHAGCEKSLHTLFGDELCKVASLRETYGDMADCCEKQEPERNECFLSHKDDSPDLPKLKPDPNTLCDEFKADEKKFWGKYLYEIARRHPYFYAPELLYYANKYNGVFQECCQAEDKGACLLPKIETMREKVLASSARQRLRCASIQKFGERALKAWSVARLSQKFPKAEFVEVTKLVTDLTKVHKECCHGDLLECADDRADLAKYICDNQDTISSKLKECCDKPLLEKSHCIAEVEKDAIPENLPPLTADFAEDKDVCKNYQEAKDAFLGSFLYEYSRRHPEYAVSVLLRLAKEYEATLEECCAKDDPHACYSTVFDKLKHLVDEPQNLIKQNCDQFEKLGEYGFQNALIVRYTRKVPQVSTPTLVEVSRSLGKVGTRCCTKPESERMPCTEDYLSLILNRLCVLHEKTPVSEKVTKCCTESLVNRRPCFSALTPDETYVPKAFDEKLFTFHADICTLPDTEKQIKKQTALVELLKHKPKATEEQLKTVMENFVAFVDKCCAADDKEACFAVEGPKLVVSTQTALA

Structure (SMILES) | Gibbs free energy ΔG ([1]; 298 K) | Gibbs free energy ΔG ([1]; 308 K) | Enthalpy ΔH [1] | Entropy ΔS [1] | Number of binding sites n [2] | Stern–Volmer constant Ksv [2] | Bimolecular quenching rate parameter kq [2] | Fluorescence quenching mechanism [2] | τavg (average fluorescence lifetime of BSA) ([3]; ligand 2.46 μm) | α1 ([3]; ligand 2.46 μm) | α2 ([3]; ligand 2.46 μm) | α3 ([3]; ligand 2.46 μm) | τ1 ([3]; ligand 2.46 μm) | τ2 ([3]; ligand 2.46 μm) | τ3 ([3]; ligand 2.46 μm) | τavg (average fluorescence lifetime of BSA) ([3]; ligand 9.52 μm) | α1 ([3]; ligand 9.52 μm) | α2 ([3]; ligand 9.52 μm) | α3 ([3]; ligand 9.52 μm) | τ1 ([3]; ligand 9.52 μm) | also measured
C[C@H]1C(=O)CC[C@@H]2[C@]1(C)CC[C@H]1[C@@]2(C)CC[C@@]2(C)[C@@H]3CC(C)(C)CC[C@]3(C)CC[C@]12C [friedelin] | –20.52 kJ mol^–1 | –19.22 kJ mol^–1 | –59.26 kJ mol^–1 | –0.13 kJ mol^–1 | 1 | 1.47 × 10^4 L mol^–1 | 1.47 × 10^12 | static quenching | 6.6 | 8.67% | 55.5% | 35.83% | 2.2687 | 5.696 | 7.962 | 6.7 | 13.49% | 84.08% | 2.43% | 2.6997 | τ2 ([3]; ligand 9.52 μm): 6.576; τ3 ([3]; ligand 9.52 μm): 14.2863; τavg (average fluorescence lifetime of BSA) ([3]; ligand 16.09 μm): 6.8; α1 ([3]; ligand 16.09 μm): 9.59%; α2 ([3]; ligand 16.09 μm): 86.56%; α3 ([3]; ligand 16.09 μm): 3.85%; τ1 ([3]; ligand 16.09 μm): 2.21; τ2 ([3]; ligand 16.09 μm): 6.354; τ3 ([3]; ligand 16.09 μm): 14.127; τavg (average fluorescence lifetime of BSA) ([3]; ligand 22.22 μm): 6.5; α1 ([3]; ligand 22.22 μm): 25.73%; α2 ([3]; ligand 22.22 μm): 71.9%; α3 ([3]; ligand 22.22 μm): 2.37%; τ1 ([3]; ligand 22.22 μm): 3.978; τ2 ([3]; ligand 22.22 μm): 7.1; τ3 ([3]; ligand 22.22 μm): 1.075; IC50 [4]: 7.2 µM
CC(C)=CCc1c(O)c(CC=C(C)C)c2oc3c(O)ccc(O)c3c(=O)c2c1O [gartanin] | –24.28 kJ mol^–1 | –23.68 kJ mol^–1 | –42.16 kJ mol^–1 | –0.06 kJ mol^–1 | 1 | 2.57 × 10^4 L mol^–1 | 2.57 × 10^12 | static quenching | 6.2 | 26.45% | 67.78% | 5.77% | 2.971 | 6.871 | 0.8793 | 6.2 | 30.06% | 64.04% | 5.91% | 3.0512 | τ2 ([3]; ligand 9.52 μm): 6.967; τ3 ([3]; ligand 9.52 μm): 0.8022; τavg (average fluorescence lifetime of BSA) ([3]; ligand 16.09 μm): 6.1; α1 ([3]; ligand 16.09 μm): 28.92%; α2 ([3]; ligand 16.09 μm): 64.86%; α3 ([3]; ligand 16.09 μm): 6.22%; τ1 ([3]; ligand 16.09 μm): 2.945; τ2 ([3]; ligand 16.09 μm): 6.882; τ3 ([3]; ligand 16.09 μm): 0.8547; τavg (average fluorescence lifetime of BSA) ([3]; ligand 22.22 μm): 6.2; α1 ([3]; ligand 22.22 μm): 30.4%; α2 ([3]; ligand 22.22 μm): 60.86%; α3 ([3]; ligand 22.22 μm): 8.74%; τ1 ([3]; ligand 22.22 μm): 3.254; τ2 ([3]; ligand 22.22 μm): 7.004; τ3 ([3]; ligand 22.22 μm): 0.9952
